Laboratory results from ChEMBL document CHEMBL4706607, “Anti-tubercular profile of new selenium-menadione conjugates against Mycobacterium tuberculosis H37Rv (ATCC 27294) strain and multidrug-resistant clinical isolates” (Eur J Med Chem, 2021).
Values after ≈ are worked out from the molar mass of the structure shown.

Legend:
[1] = system: Mycobacterium tuberculosis; assay: Antimycobacterial activity against Mycobacterium tuberculosis H37Rv ATCC 27294 assessed as reduction in bacterial growth by resazurin reduction microplate assay; format: functional
Outline: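 REMA in Middlebrook 7H9 broth with 10% ADC. Compounds dissolved at 1 mg/mL in DMSO and diluted to 50 μg/mL in broth containing 5% DMSO. Ten-point two-fold dilutions gave 25.0 to 0.05 μg/mL. Growth and sterility controls on each plate. MIC was the lowest concentration preventing the blue-to-pink change.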

[2] = Cytotoxicity against African green monkey Vero cells assessed as reduction in cell viability incubated for 24 hrs by MTT assay; format: cell-based; settings: chlorocebus sabaeus
Outline: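 Vero cells kept in DMEM with 4.5 mg/mL glucose and 10% inactivated FBS at 37 °C, 5% CO2. Seeded at 30,000 cells/well and grown 24 h, then exposed to 5, 10, 25 and 50 μM for 24 h. Control was medium with 1% DMSO. MTT 0.5 mg/mL in HBSS for 3 h; formazan dissolved in DMSO and read at 570–690 nm. CC50 taken from survival relative to untreated cells.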

[3] = Selectivity index, ratio of CC50 for African green monkey Vero cells to MIC for Mycobacterium tuberculosis H37Rv ATCC 27294; format: toxicity; settings: read-out: Selectivity Index
[4] = Selectivity index, ratio of CC50 for African green monkey Vero cells to MIC for Mycobacterium tuberculosis CDCT-16; format: toxicity; settings: read-out: Selectivity Index
[5] = Selectivity index, ratio of CC50 for African green monkey Vero cells to MIC for Mycobacterium tuberculosis CDCT-27; format: toxicity; settings: read-out: Selectivity Index

Structure (SMILES) | MIC [1] | CC50 at 24 h [2] | selectivity ratio [3] | selectivity ratio [4] | selectivity ratio [5]
CC1=C(C[Se]C(=O)c2ccc(C)cc2)C(=O)c2ccccc2C1=O | > 10 µM |  |  |  | 
CC1=C(C[Se]C(=O)c2ccc(Cl)cc2)C(=O)c2ccccc2C1=O | > 10 µM |  |  |  | 
COc1ccc(C(=O)[Se]CC2=C(C)C(=O)c3ccccc3C2=O)cc1 | > 10 µM |  |  |  | 
CCCC(C)C(=O)[Se]CC1=C(C)C(=O)c2ccccc2C1=O (centres undefined) | > 10 µM |  |  |  | 
CCCCC(=O)[Se]CC1=C(C)C(=O)c2ccccc2C1=O | > 10 µM |  |  |  | 
CC1=C(C[Se]C(=O)c2ccccc2C)C(=O)c2ccccc2C1=O | 8.1 µM (≈ 3.1 µg/mL) | 7.7 µM | 0.9 | 2.5 | 2.5
CC1=C(C[Se]C(=O)c2ccccc2)C(=O)c2ccccc2C1=O | 2.1 µM (≈ 0.775 µg/mL) | > 50 µM | > 23.8 | > 62.5 | > 62.5
CCc1ccc(C(=O)[Se]CC2=C(C)C(=O)c3ccccc3C2=O)cc1 | > 10 µM |  |  |  | 
CC1=C(C[Se]C(=O)c2ccc(F)cc2)C(=O)c2ccccc2C1=O | 8 µM (≈ 3.1 µg/mL) | > 50 µM | > 6.2 | > 62.5 | > 16.1
NNC(=O)c1ccncc1 [ISONIAZID] | 2.2 µM (≈ 0.302 µg/mL) | > 50 µM | > 22.7 |  | 
